{
  "source": "ChEMBL document CHEMBL4825680",
  "about": "“Structure-based discovery of potent and selective small-molecule inhibitors targeting signal transducer and activator of transcription 3 (STAT3)” (Eur J Med Chem, 2021)",
  "key": {"MDA-MB-231": {"tested_on": "MDA-MB-231", "assay": "Antiproliferative activity against human MDA-MB-231 cells", "type": "functional, cell-based"}, "[1]": {"assay": "Metabolic stability in human liver microsomes assessed as half life at 0.1 uM preincubated for 10 mins followed by NADPH addition and measured upto 60 mins by LC-MS/MS analysis", "type": "ADME, Microsome", "details": "time <=70 min", "summary_of_the_method": "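Microsomes at 0.33 mg/mL in 0.1 M Tris pH 7.4 with 5 mM MgCl2; compound final 0.1 μM (0.01% DMSO, 0.005% BSA). Preincubated 10 min at 37 °C, then started with 1 mM NADPH. Sampled at 0, 7, 17, 30 and 60 min and quenched with cold methanol. Centrifuged, then analysed by LC-MS/MS.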"}, "[2]": {"biological_target": "T1, Signal transducer and activator of transcription 3 (Homo sapiens, UniProt P40763)", "T1 sequence (P40763 whole entry)": "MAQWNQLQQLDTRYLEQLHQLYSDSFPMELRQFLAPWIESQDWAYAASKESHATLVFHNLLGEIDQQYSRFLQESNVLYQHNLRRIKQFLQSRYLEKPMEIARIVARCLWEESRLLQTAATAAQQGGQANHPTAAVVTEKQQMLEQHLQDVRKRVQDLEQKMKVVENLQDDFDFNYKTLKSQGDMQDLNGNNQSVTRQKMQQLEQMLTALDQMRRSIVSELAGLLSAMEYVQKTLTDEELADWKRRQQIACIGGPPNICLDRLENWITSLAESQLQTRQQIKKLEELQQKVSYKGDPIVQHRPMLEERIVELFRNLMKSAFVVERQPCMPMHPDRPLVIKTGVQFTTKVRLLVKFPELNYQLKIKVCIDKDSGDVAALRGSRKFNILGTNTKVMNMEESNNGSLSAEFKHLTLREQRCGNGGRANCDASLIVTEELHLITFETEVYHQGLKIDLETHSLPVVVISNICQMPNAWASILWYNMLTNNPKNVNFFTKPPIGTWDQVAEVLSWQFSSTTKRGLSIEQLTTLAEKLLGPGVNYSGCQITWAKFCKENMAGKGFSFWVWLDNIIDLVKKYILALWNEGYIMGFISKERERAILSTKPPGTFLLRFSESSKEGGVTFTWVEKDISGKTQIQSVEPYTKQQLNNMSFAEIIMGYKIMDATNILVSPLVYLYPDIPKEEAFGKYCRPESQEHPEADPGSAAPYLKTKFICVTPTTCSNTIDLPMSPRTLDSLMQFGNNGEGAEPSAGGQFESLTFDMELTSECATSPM", "assay": "Inhibition of STAT3 phosphorylation at Tyr705 residue in human HCC70 cells after 3 hrs by Western blotting analysis", "type": "cell-based", "details": "dose 0.3-3 µM"}, "[3]": {"biological_target": "T1, Signal transducer and activator of transcription 3", "assay": "Inhibition of STAT3 phosphorylation at Tyr705 residue in human MDA231-LM2-4175 cells after 3 hrs by Western blotting analysis", "type": "cell-based", "details": "dose 0.3-3 µM"}, "HCC70": {"tested_on": "HCC70", "assay": "Effect on total STAT1 level in human HCC70 cells at 0.3 to 3 uM after 3 hrs by Western blotting analysis", "type": "functional, cell-based", "details": "dose 0.3-3 µM", "summary_of_the_method": "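Breast cancer cells were treated with vehicle (0.1% DMSO) or compound, then lysed in RIPA with PMSF and phosphatase inhibitors. 20–50 μg protein was run on 8 or 12% SDS-PAGE, blotted to PVDF, blocked in 5% BSA, probed with primary antibodies overnight at 4 °C, then HRP secondaries, with ECL detection.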"}, "[4]": {"biological_target": "T1, Signal transducer and activator of transcription 3", "assay": "Inhibition of HA-tagged STAT3 dimerization (unknown origin) expressed in HEK293T cells after 24 hrs by confocal microscopic analysis", "type": "cell-based", "details": "dose 1-3 µM", "summary_of_the_method": "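HEK-293T cells transfected with HA-STAT3 and Flag-STAT3. After 24 h, treated with vehicle (0.1% DMSO) or compound for 24 h, with IL-6 100 ng/mL added for 30 min. Fixed in paraformaldehyde, permeabilised with Triton X-100, stained with anti-HA and anti-Flag plus Alexa 488/555 secondaries and DAPI. Confocal imaging for colocalisation.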"}, "[5]": {"biological_target": "T1, Signal transducer and activator of transcription 3", "assay": "Inhibition of Flag-tagged STAT3 dimerization (unknown origin) expressed in HEK293T cells preincubated for 3 hrs followed by IL-3 stimulation by immunoprecipitation analysis", "type": "cell-based", "details": "dose 1-3 µM"}, "[6]": {"biological_target": "T1, Signal transducer and activator of transcription 3", "assay": "Inhibition of STAT3 in human MDA-MB-231 cells assessed as downregulation of c-Myc expression at 0.3 to 3 uM after 24 hrs by western blot analysis", "type": "cell-based", "details": "dose 0.3-3 µM", "summary_of_the_method": "(§1)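 TNBC cells given vehicle (0.1% DMSO) or graded compound levels for 24 h, lysed in RIPA with PMSF and phosphatase inhibitors. BCA-quantified lysate (20–50 µg) run on SDS-PAGE, transferred to PVDF, blocked in 5% BSA. Probed overnight at 4 °C for Bcl-xL, Mcl-1 and c-Myc, with β-actin. HRP secondary, ECL detection. Three independent experiments.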"}, "[7]": {"biological_target": "T1, Signal transducer and activator of transcription 3", "assay": "Inhibition of STAT3 in human MDA-MB-468 cells assessed as downregulation of Bcl-xL expression at 0.3 to 3 uM after 24 hrs by western blot analysis", "type": "cell-based", "details": "dose 0.3-3 µM", "summary_of_the_method": "as §1"}, "[8]": {"biological_target": "T1, Signal transducer and activator of transcription 3", "assay": "Inhibition of STAT3 in human MDA-MB-468 cells assessed as downregulation of Mcl-1 expression at 0.3 to 3 uM after 24 hrs by western blot analysis", "type": "cell-based", "details": "dose 0.3-3 µM", "summary_of_the_method": "as §1"}, "MDA-MB-468 [9]": {"tested_on": "MDA-MB-468", "assay": "Inhibition of colony formation in human MDA-MB-468 cells at 0.3 uM after 10 to 15 days by crystal violet staining based assay", "type": "functional, cell-based", "details": "time 10-15 day", "summary_of_the_method": "(§2)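 Cells seeded at 0.5×10^3–1×10^3 per well; compound added the next day. Medium and compound renewed every 2–3 days. After about 10–15 days, colonies fixed with 4% paraformaldehyde, stained with crystal violet, scanned and quantified by image analysis. Triplicate.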"}, "MDA231-LM2-4175": {"tested_on": "MDA231-LM2-4175", "assay": "Inhibition of colony formation in human MDA231-LM2-4175 cells at 0.3 uM after 10 to 15 days by crystal violet staining based assay", "type": "functional, cell-based", "details": "time 10-15 day", "summary_of_the_method": "as §2"}, "[10]": {"assay": "Induction of apoptosis in human MDA231-LM2-4175 cells assessed as necrotic cells at 1 uM after 48 hrs by Annexin-V-FITC/propidium iodide staining based flow cytometric analysis (reference value: 0.531%)", "type": "functional"}, "[11]": {"assay": "Induction of apoptosis in human MDA231-LM2-4175 cells assessed as late apoptotic cells at 3 uM after 48 hrs by Annexin-V-FITC/propidium iodide staining based flow cytometric analysis (reference value: 2.60%)", "type": "functional"}, "[12]": {"assay": "Induction of apoptosis in human MDA231-LM2-4175 cells assessed as necrotic cells at 3 uM after 48 hrs by Annexin-V-FITC/propidium iodide staining based flow cytometric analysis (reference value: 0.531%)", "type": "functional"}, "MDA-MB-468 [13]": {"tested_on": "MDA-MB-468", "assay": "Induction of apoptosis in human MDA-MB-468 cells assessed as early apoptotic cells at 1 uM after 48 hrs by Annexin-V-FITC/propidium iodide staining based flow cytometric analysis (reference value: 2.66%)", "type": "functional"}, "MDA-MB-468 [14]": {"tested_on": "MDA-MB-468", "assay": "Induction of apoptosis in human MDA-MB-468 cells assessed as necrotic cells at 3 uM after 48 hrs by Annexin-V-FITC/propidium iodide staining based flow cytometric analysis (reference value: 0.240%)", "type": "functional"}, "[15]": {"assay": "Toxicity in mouse xenografted with human MDA-MB-231-4175 cells assessed as morphological change in heart at 5 to 15 mg/kg, […] once daily for 20 days by HE staining based assay", "type": "organism-based", "details": "in vivo, iv, 480 h, dose 5-15 mg/kg, time 20 day", "summary_of_the_method": "(§3)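 Female NOD-SCID mice aged 4–5 weeks, given 2×10^6–3×10^6 MDA-MB-231-4175 cells subcutaneously in the flank. At about 100 mm³ tumour volume, randomised n=6/group: vehicle (PBS with 15% Cremophor EL), 5 or 15 mg/kg intraperitoneally daily. Killed at day 20; heart, liver, spleen, lung and kidney collected for morphological examination.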"}, "[16]": {"assay": "Toxicity in mouse xenografted with human MDA-MB-231-4175 cells assessed as morphological change in spleen at 5 to 15 mg/kg, […] once daily for 20 days by HE staining based assay", "type": "organism-based", "details": "in vivo, iv, 480 h, dose 5-15 mg/kg, time 20 day", "summary_of_the_method": "as §3"}, "[17]": {"assay": "Antitumor activity against patient-derived breast cancer cells xenografted in NOD/SCID mouse assessed as tumor growth inhibition at 5 mg/kg, iv administered once daily for 20 days", "type": "functional", "details": "Homo sapiens, Breast cancer cell line, 480 h, time 20 day, read-out: TGI"}, "Breast cancer cell line": {"tested_on": "Breast cancer cell line", "assay": "Antitumor activity against patient-derived breast cancer cells xenografted in NOD/SCID mouse assessed as reduction in Bcl-xL expression at 5 to 15 mg/kg, iv administered once daily for 20 days by Western blotting analysis", "type": "functional, organism-based", "details": "Homo sapiens, dose 5-15 mg/kg, time 20.0 day"}, "[18]": {"assay": "Toxicity in NOD/SCID mouse xenografted with patient-derived breast cancer cells assessed as morphological change in kidney at 5 to 15 mg/kg, […] once daily for 20 days by HE staining based assay", "type": "organism-based", "details": "in vivo, iv, dose 5-15 mg/kg, time 20 day", "summary_of_the_method": "as §3, with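 “implanted” for “aged 4–5 weeks, given 2×10^6–3×10^6 MDA-MB-231-4175 cells”, “flank with about 2 mm³ TNBC PDX fragments.” for “flank.”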"}},
  "note": "Activity calls are given as the source filed them. The calls are words filed in the database; no cut-off is given here.",
  "data": [
    {"smiles": "O=C(Cc1c(-c2ccccc2)nc2ccccn12)Nc1ccc2c(c1)S(=O)(=O)C=C2", "values": [
      {"measurement": "IC50", "setting": "MDA-MB-231", "value": 1200, "unit": "nM"},
      {"measurement": "half-life at 0.1 µM", "setting": "[1]", "value": 24.2, "unit": "min"},
      {"measurement": "inhibition", "setting": "[2]", "value": "Dose-Dependent Effect"},
      {"measurement": "inhibition", "setting": "[3]", "value": "Dose-Dependent Effect"},
      {"measurement": "Activity", "setting": "HCC70", "value": "inactive"},
      {"measurement": "inhibition", "setting": "[4]", "value": "Dose-Dependent Effect"},
      {"measurement": "inhibition", "setting": "[5]", "value": "Dose-Dependent Effect"},
      {"measurement": "inhibition", "setting": "[6]", "value": "Active"},
      {"measurement": "inhibition", "setting": "[7]", "value": "Active"},
      {"measurement": "inhibition", "setting": "[8]", "value": "Active"},
      {"measurement": "inhibition", "setting": "MDA-MB-468 [9]", "value": "Active"},
      {"measurement": "inhibition", "setting": "MDA231-LM2-4175", "value": "Active"},
      {"measurement": "Activity", "setting": "[10]", "value": 1.1, "unit": "%"},
      {"measurement": "Activity", "setting": "[11]", "value": 5.71, "unit": "%"},
      {"measurement": "Activity", "setting": "[12]", "value": 1.37, "unit": "%"},
      {"measurement": "Activity", "setting": "MDA-MB-468 [13]", "value": 24, "unit": "%"},
      {"measurement": "Activity", "setting": "MDA-MB-468 [14]", "value": 1.33, "unit": "%"},
      {"measurement": "Activity", "setting": "[15]", "value": "Non-Toxic"},
      {"measurement": "Activity", "setting": "[16]", "value": "Non-Toxic"},
      {"measurement": "inhibition in vivo at 5 mg/kg", "setting": "[17]", "value": 32.7, "unit": "%"},
      {"measurement": "Activity", "setting": "Breast cancer cell line", "value": "Active"},
      {"measurement": "Activity", "setting": "[18]", "value": "Non-Toxic"}
    ]}
  ]
}
